The subject of series [1] is MT4. The experiment in a line: Cytotoxicity against human MT4 cells assessed as reduction in cell viability after 3 days by CellTiter-Glo luminescent assay. It is filed as cell-based. To be noted: mt4, 72 h.
Series [2] in a line: Therapeutic index, ratio of CC50 for human MT4 cells to EC50 for HIV1 NL4-3 infected in human MT4 cells. To be noted: read-out: Ratio CC50/EC50. The format is toxicity, cell-based. An outline of the steps: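 TI calculated as CC50 (CellTiter-Glo, MT4 cells, 3 days) divided by EC50 (HIV-1 NL4-3 Nanoluc-sec multicycle replication in MT4 cells, luciferase read-out); CC50/EC50 below 5 taken as no selective anti-HIV activity.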

Series [3] has as its system Human immunodeficiency virus 1. The experiment in a line: Antiviral activity against HIV1 NL4-3 infected in human MT4 cells by luciferase reporter gene assay. It is filed as functional, organism-based. The note with it: Human immunodeficiency virus 1, NL4-3, MT4; read-out: EC50. An outline of the steps: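 HIV-1 NL4-3 Nanoluc-sec reporter virus (secreted NanoLuc insert) infecting MT4 cells, multicycle replication format, compounds at various concentrations; replication read as NanoLuc luciferase activity (Nano-Glo).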

As for `CC(=O)O[C@H]1[C@@H]2O[C@@]3(C(C)(C)O[C@H]4O[C@H](CO)[C@@H](O)[C@H](O)[C@H]4O)CC[C@](C)(O3)[C@@H]2[C@@]2(C)CC[C@@]34C[C@@]35CC[C@H](O[C@@H]3OC[C@@H](O)[C@H](O)[C@H]3O)C(C)(C)[C@@H]5CC[C@H]4[C@]12C`, the CC50 (commonly the concentration that lowers cell viability or growth by half) in series [1] was 35.4 µM. The selectivity ratio in series [2] worked out at 9.4. In addition, in series [3], the EC50 (as a rule, the concentration needed to bring the measured effect to its halfway point) stood at 3.76 µM.
